Data reported in article PMC7931638 (Xenobiotica; the fate of foreign compounds in biological …, 2020).
Read-outs that look alike come from different tables or passages of the source.

How the values were obtained:
[1] = assay type: in vivo, mouse; conditions: male mice; for group mean daily body weight gain: 7 d; for average daily feed consumption: 7 d exposure; for survival: all exposure groups, 7 d via feed
[2] = male rats, ref Waidyanatha et al., cited from earlier work
[3] = assay type: in vivo, rat; conditions: male rats; for group mean daily body weight gain: 7 d; for average daily feed consumption: 7 d exposure; for survival: all exposure groups, 7 d via feed
[4] = in vivo; conditions: male, B6C3F1/N, mouse; for half-life: Free Elimination half-life
[5] = Stability in dosed-feed formulations; assay type: physicochemical; conditions: up to 42 d, RE ≤ ± 10% of day 0 value
[6] = in vivo; conditions: male; for half-life: po, Free Elimination half-life
[7] = assay type: in vivo, rat; conditions: male rats, dose-normalized
Procedure, shortened: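 Male rats (272–308 g, 8–9 weeks), singly caged, received dosed feed ad libitum at 338, 1125 or 3750 ppm for 7 days. Control feed followed, with plasma sampled up to 24 h. Free and deconjugated total test compound were measured by LC-MS/MS. Cmax and AUC came from an extravascular model and were normalized to the daily dose (food consumption, concentration, body weight). Gavage values were taken from earlier single-dose work.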

[8] = Hsd:Sprague Dawley SD (rat), B6C3F1/N (mouse)
[9] = gavage 34 mg/kg vs feed 23.4 mg/kg
[10] = gavage 110 mg/kg vs feed 70.5 mg/kg
[11] = gavage 340 mg/kg vs feed 193 mg/kg

O=S(=O)(c1ccc(O)cc1)c1ccc(O)cc1 [BPS, 4,4’-sulfonyldiphenol]
group mean daily body weight gain ([1]; 338 ppm via feed): 0.1 ± 0.4 g
average daily feed consumption ([1]; 338 ppm): 389 ± 85 g/kg bw/d
group mean daily body weight gain ([1]; 1125 ppm via feed): 0.1 ± 0.3 g
average daily feed consumption ([1]; 1125 ppm): 381 ± 61 g/kg bw/d
group mean daily body weight gain ([1]; 3375 ppm via feed): 0.1 ± 0.3 g
average daily feed consumption ([1]; 3375 ppm): 348 ± 131 g/kg bw/d
survival [1]: All animals survived until the end of the study
Gavage Cmax/D ([2]; single gavage 34 mg/kg, 2020): 9.2 (ng/mL)/(mg/kg)
Gavage Cmax/D ([2]; single gavage 340 mg/kg, 2020): 9.5 (ng/mL)/(mg/kg)
group mean daily body weight gain ([3]; 338 ppm via feed): 3.7 ± 4.4 g
average daily feed consumption ([3]; 338 ppm): 68 ± 2.5 g/kg bw/d
group mean daily body weight gain ([3]; 1125 ppm via feed): 3.7 ± 2.7 g
average daily feed consumption ([3]; 1125 ppm): 68 ± 3.5 g/kg bw/d
group mean daily body weight gain ([3]; 3375 ppm via feed): 2.6 ± 5.9 g
average daily feed consumption ([3]; 3375 ppm): 62 ± 5.1 g/kg bw/d
survival [3]: All animals survived until the end of the study
Total plasma elimination half-lives, range over exposure concentrations [4]: 6.11 to 7.89 h
Free Elimination half-life ([4]; po): 6.82 h
half-life ([4]; po): 6.11 h
stability in feed formulations stored at refrigerated temperature [5]: confirmed
Free and total Cmax, difference between rats and mice [6, 8]: ≤ 2 fold
Free and total plasma elimination half-lives, difference between rats and mice [6, 8]: ≤ 2 fold
half-life ([6]; Hsd:Sprague Dawley SD, rat): 4.82 h

Oc1ccc(C(c2ccc(O)cc2)(C(F)(F)F)C(F)(F)F)cc1 [BPAF, 2,2-bis(4-hydroxyphenyl)perfluoropropane]
Ratio (Gavage/Feed) AUC [7, 9]: 2.3
Ratio (Gavage/Feed) Cmax [7, 9]: 3.9
Ratio (Gavage/Feed) AUC [7, 10]: 1.6
Ratio (Gavage/Feed) Cmax [7, 10]: 2.2
Ratio (Gavage/Feed) AUC [7, 11]: 3.7
Ratio (Gavage/Feed) Cmax [7, 11]: 4.9
group mean daily body weight gain ([1]; 338 ppm via feed): 0.3 ± 0.5 g
average daily feed consumption ([1]; 338 ppm): 207 ± 68 g/kg bw/d
group mean daily body weight gain ([1]; 1125 ppm via feed): 0.1 ± 0.6 g
average daily feed consumption ([1]; 1125 ppm): 211 ± 68 g/kg bw/d
group mean daily body weight gain ([1]; 3750 ppm via feed): 0.1 ± 0.7 g
feed consumption, fold higher than pre-study control food consumption ([1]; 3750 ppm, probably due to high spillage rate): 1.7 fold
survival [1]: All animals survived until the end of the study
Gavage AUC/D ([2]; single gavage 34 mg/kg, 2019): 11.7 (h*ng/mL)/(mg/kg)
Gavage Cmax/D ([2]; single gavage 34 mg/kg, 2019): 1.79 (ng/mL)/(mg/kg)
Gavage AUC/D ([2]; single gavage 110 mg/kg, 2019): 11.2 (h*ng/mL)/(mg/kg)
Gavage Cmax/D ([2]; single gavage 110 mg/kg, 2019): 1.29 (ng/mL)/(mg/kg)
Gavage AUC/D ([2]; single gavage 340 mg/kg, 2019): 14.2 (h*ng/mL)/(mg/kg)
Gavage Cmax/D ([2]; single gavage 340 mg/kg, 2019): 1.62 (ng/mL)/(mg/kg)
group mean daily body weight gain ([3]; 338 ppm via feed): 3.38 ± 3.37 g
average daily feed consumption ([3]; 338 ppm): 69.2 ± 5.8 g/kg bw/d
group mean daily body weight gain ([3]; 1125 ppm via feed): 2.12 ± 3.68 g
average daily feed consumption ([3]; 1125 ppm): 61.0 ± 11.7 g/kg bw/d
group mean daily body weight gain ([3]; 3750 ppm via feed): −0.4 ± 2.3
average daily feed consumption ([3]; 3750 ppm): 51.5 ± 20.5 g/kg bw/d
survival [3]: All animals survived until the end of the study
Total plasma elimination half-lives, range over exposure concentrations [4]: 3.49 to 4.18 h
half-life ([4]; po): 6.66 h
stability in feed formulations stored at refrigerated temperature [5]: confirmed
Total plasma elimination half-lives, fold longer in rats compared to mice [6, 8]: 2-3 fold
Total Elimination half-life ([6]; Hsd:Sprague Dawley SD, rat): 13.3 h
half-life ([6]; Hsd:Sprague Dawley SD, rat): 7.1 h
